# Columns and labels:
# [1] = tested on: extracellular 5-HT in the nucleus accumbens; test: In vivo microdialysis, 5-HT; set-up: species or system rat; settings: i.v.
# Summary of the method: (§1)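 Male Sprague-Dawley rats (300–400 g) were anesthetized with ketamine/xylazine (75/5 mg/kg i.p.) and fitted with a jugular catheter and a guide cannula aimed at the nucleus accumbens. After three stable baseline samples, they received two i.v. doses 60 min apart, the second threefold higher (0.1 then 0.3, or 1.0 then 3.0 mg/kg); controls received saline (1 ml/kg). Dialysate was collected every 20 min for 120 min. Probe placement was verified histologically. Data were expressed as % baseline and analysed by two-way ANOVA with Bonferroni tests.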
# male Sprague-Dawley rats [2] = test: Locomotor activity; format: in vivo, rat; settings: i.v., lowest dose with increase, during microdialysis
# Summary of the method: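 Ambulation and stereotypy were counted by photobeam breaks in the same rats during nucleus accumbens microdialysis. The rats received two sequential i.v. injections 60 min apart, the second threefold higher (0.1/0.3 or 1.0/3.0 mg/kg), or saline (1 ml/kg), and were monitored through the 120-min post-injection period.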
# DAT [3] = target: DAT (Rattus norvegicus, UniProt P23977); test: Inhibition of [3H]dopamine uptake in rat brain synaptosomes; format: biochemical
# Chain of DAT (Rattus norvegicus, UniProt P23977) (P23977 whole entry): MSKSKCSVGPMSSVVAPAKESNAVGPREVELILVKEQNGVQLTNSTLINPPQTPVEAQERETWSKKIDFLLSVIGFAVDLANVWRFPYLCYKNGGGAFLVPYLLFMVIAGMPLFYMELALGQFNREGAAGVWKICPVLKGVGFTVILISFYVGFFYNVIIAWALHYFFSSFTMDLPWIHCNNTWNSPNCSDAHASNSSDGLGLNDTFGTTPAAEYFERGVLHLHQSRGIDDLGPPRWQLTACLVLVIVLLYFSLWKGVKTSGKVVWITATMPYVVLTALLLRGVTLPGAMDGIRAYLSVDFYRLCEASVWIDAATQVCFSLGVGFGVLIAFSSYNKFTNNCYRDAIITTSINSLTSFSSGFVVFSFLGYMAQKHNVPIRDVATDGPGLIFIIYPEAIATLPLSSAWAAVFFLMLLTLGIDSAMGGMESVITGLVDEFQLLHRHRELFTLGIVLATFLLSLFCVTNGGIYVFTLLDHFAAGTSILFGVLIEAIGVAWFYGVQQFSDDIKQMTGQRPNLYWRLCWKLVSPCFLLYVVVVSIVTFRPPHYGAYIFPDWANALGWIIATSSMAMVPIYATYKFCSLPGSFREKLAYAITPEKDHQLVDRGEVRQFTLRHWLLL
# NET [4] = target: NET (Rattus norvegicus, UniProt Q63380); test: Inhibition of [3H]norepinephrine uptake in rat brain synaptosomes; format: biochemical
# Chain of NET (Rattus norvegicus, UniProt Q63380) (Q63380 1-617): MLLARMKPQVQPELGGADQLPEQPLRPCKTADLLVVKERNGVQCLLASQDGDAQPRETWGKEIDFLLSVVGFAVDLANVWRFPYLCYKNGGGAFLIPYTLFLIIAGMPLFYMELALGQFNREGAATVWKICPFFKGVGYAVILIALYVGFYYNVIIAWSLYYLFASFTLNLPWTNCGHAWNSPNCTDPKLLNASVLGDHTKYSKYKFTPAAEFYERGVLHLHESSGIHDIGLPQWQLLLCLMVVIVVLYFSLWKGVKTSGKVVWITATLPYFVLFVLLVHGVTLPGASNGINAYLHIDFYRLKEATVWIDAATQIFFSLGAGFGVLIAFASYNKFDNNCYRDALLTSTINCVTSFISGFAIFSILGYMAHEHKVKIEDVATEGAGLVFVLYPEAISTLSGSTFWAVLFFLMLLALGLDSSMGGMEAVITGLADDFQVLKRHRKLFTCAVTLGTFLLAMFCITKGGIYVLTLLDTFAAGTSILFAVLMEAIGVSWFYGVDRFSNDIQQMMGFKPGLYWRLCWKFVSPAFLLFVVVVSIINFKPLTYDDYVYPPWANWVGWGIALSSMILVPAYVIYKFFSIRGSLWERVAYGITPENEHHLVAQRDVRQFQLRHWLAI
# [5] = tested on: extracellular dopamine in the nucleus accumbens; test: In vivo microdialysis, dopamine; set-up: species or system rat; settings: for dose producing a significant increase in extracellular dopamine: i.v., nucleus accumbens microdialysis, vs saline
# Summary of the method: as §1
# male Sprague-Dawley rats [6] = test: Intravenous self-administration; format: in vivo, rat; settings: for acquisition of self-administration (rats showing clear evidence): FR1, 10 days, 2-h sessions; for i.v. dose supporting peak responding: dose-effect testing after training on the same enantiomer, discussion; for dose of peak (highest) responding in dose-effect testing: i.v., after acquisition, results section; for active nose-poke responding over 10 days of extinction: saline substituted for drug
# Summary of the method: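 Rats on a reverse light cycle were catheterized in the jugular vein under ketamine/xylazine (80/9.6 mg/kg i.p.) and recovered for at least 7 days. Active nose-pokes (side counterbalanced) were reinforced on FR1 with an i.v. infusion, each followed by a 20-s timeout, in 2-h sessions. Acquisition ran at least 10 days at 0.03 or 0.3 mg/kg/inj. Three further doses were then given in non-systematic order, 3 days each, averaging days 2–3. Saline substitution for 10 days followed. Analysis used a linear mixed-effects model.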
# male Sprague-Dawley rats [7] = test: Telemetric assessment of blood pressure; format: in vivo, rat; settings: s.c.; for ED50 blood pressure: mean over 3-h session, halfway point 109.5 mm Hg, 95% CI given in text
# male Sprague-Dawley rats [8] = test: Telemetric assessment of body temperature; format: in vivo, rat; settings: s.c., telemetry, data not shown
# Summary of the method: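 In telemetry-implanted rats adapted to the chambers and to s.c. injection, body temperature was sampled for 10 s each minute for 3 h and averaged across the session. Doses were 0.3–3.0 mg/kg or 3.0–30 mg/kg s.c., in non-systematic order, at most twice weekly. One-way ANOVA with Dunnett's test compared each dose with control.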
# DAT [9] = settings: range given for DAT and NET together; cited from earlier work
# NET [10] = settings: range given for DAT and NET together; cited from earlier work
# [11] = tested on: mice trained to discriminate cocaine from saline; settings: cited from earlier work
# rats = settings: progressive ratio schedule, rats trained with racemic MDPV; cited from earlier work
# [12] = uptake inhibition, rat brain synaptosomes
smiles,measurement,setting,value
"CCCC(C(=O)c1ccccc1)N1CCCC1 (stereo not drawn) [R,S-α-PVP, α-pyrrolidinovalerophenone]",change in extracellular levels of 5-HT,[1],no changes
same,dose increasing overall activity and stereotypy,male Sprague-Dawley rats [2],0.3 mg/kg
CCC[C@H](C(=O)c1ccccc1)N1CCCC1 [R-α-PVP],times less potent than S-α-PVP at DAT,DAT [3]; [12],40 times
same,times less potent than S-α-PVP at NET,NET [4],20 times
same,size of dopamine increase relative to 0.3 mg/kg S-α-PVP,"[5]; 3 mg/kg i.v., nucleus accumbens",less than half
same,dose producing a significant increase in extracellular dopamine,[5],3 mg/kg
same,dose increasing overall activity and stereotypy,male Sprague-Dawley rats [2],3 mg/kg
same,acquisition of self-administration (rats showing clear evidence),male Sprague-Dawley rats [6]; 0.03 mg/kg/injection i.v.,did not show evidence of acquisition
same,acquisition of self-administration (rats showing clear evidence),male Sprague-Dawley rats [6]; 0.3 mg/kg/injection i.v.,Six of the 8
same,times less potent than S-α-PVP (self-administration dose-effect determinations),male Sprague-Dawley rats [6]; abstract,at least 30 times
same,i.v. dose supporting peak responding,male Sprague-Dawley rats [6],0.3 mg/kg/inj
same,dose of peak (highest) responding in dose-effect testing,male Sprague-Dawley rats [6],0.3 mg/kg/injection
same,fold less potent than racemic α-PVP (self-administration dose-effect function),male Sprague-Dawley rats [6]; rightward shift of inverted U-shaped function,around 30 fold
same,active nose-poke responding over 10 days of extinction,male Sprague-Dawley rats [6],did not decrease significantly over days of extinction
same,fold difference in potency between enantiomers from calculated ED50 values,"male Sprague-Dawley rats [7]; blood pressure and heart rate, R- vs S-α-PVP",20 – 40 fold
same,times less potent than racemic α-PVP on blood pressure,male Sprague-Dawley rats [7]; from significant doses,approximately 10 times
same,ED50 blood pressure,male Sprague-Dawley rats [7],5.85 mg/kg
same,dose with significant increase in body temperature,male Sprague-Dawley rats [8],10 mg/kg
CCC[C@@H](C(=O)c1ccc2c(c1)OCO2)N1CCCC1 [S-MDPV],times more potent than R-MDPV in blocking uptake at DAT,DAT [9],50–100 times
same,times more potent than R-MDPV in blocking uptake at NET,NET [10],50–100 times
same,times more potent than the R-isomer in substituting for cocaine,[11],about 100 times
same,times more potent than the R-isomer in self-administration,rats,about 50 times
CCC[C@@H](C(=O)c1ccccc1)N1CCCC1 [S-α-PVP],times more potent than cocaine in blocking uptake at DAT,DAT [3]; discussion,about 30 times
same,times more potent than the racemate at DAT,DAT [3]; [12],about 2 times
same,times more potent than the racemate at NET,NET [4],about 2 times
same,dose producing a significant increase in extracellular dopamine,[5],0.1 mg/kg
same,dose increasing overall activity and stereotypy,male Sprague-Dawley rats [2],0.1 mg/kg
same,acquisition of self-administration (rats showing clear evidence),male Sprague-Dawley rats [6]; 0.03 mg/kg/injection i.v.,All 10
same,i.v. dose supporting peak responding,male Sprague-Dawley rats [6],≤ 0.003 mg/kg/inj
same,dose of peak (highest) responding in dose-effect testing,male Sprague-Dawley rats [6],0.003 mg/kg/injection
same,active nose-poke responding over 10 days of extinction,male Sprague-Dawley rats [6],decreased over the 10 days of extinction
same,times more potent than racemic on blood pressure (ED50),male Sprague-Dawley rats [7],approximately 2 times
same,ED50 blood pressure,male Sprague-Dawley rats [7],0.29 mg/kg
same,dose with significant increase in body temperature,male Sprague-Dawley rats [8],0.3 mg/kg

# Reference: publication PMC7217742 (Addiction biology, 2019)
